From ChEMBL document CHEMBL3407395, “Synthesis, characterization, and optimization for in vivo delivery of a nonselective isopeptidase inhibitor as new antineoplastic agent” (J Med Chem, 2015)
Calls of active or inactive are those of the source. No cut-off for these calls is given here.

Key:
[1] = target: T1, Ubiquitin carboxyl-terminal hydrolase 2 (Homo sapiens) (UniProt O75604); experiment: Inhibition of USP2 catalytic domain (unknown origin) expressed in bacteria using Ub-AMC as substrate preincubated for 30 mins before substrate addition measured after 60 mins by fluorescence assay
T1 sequence (whole entry): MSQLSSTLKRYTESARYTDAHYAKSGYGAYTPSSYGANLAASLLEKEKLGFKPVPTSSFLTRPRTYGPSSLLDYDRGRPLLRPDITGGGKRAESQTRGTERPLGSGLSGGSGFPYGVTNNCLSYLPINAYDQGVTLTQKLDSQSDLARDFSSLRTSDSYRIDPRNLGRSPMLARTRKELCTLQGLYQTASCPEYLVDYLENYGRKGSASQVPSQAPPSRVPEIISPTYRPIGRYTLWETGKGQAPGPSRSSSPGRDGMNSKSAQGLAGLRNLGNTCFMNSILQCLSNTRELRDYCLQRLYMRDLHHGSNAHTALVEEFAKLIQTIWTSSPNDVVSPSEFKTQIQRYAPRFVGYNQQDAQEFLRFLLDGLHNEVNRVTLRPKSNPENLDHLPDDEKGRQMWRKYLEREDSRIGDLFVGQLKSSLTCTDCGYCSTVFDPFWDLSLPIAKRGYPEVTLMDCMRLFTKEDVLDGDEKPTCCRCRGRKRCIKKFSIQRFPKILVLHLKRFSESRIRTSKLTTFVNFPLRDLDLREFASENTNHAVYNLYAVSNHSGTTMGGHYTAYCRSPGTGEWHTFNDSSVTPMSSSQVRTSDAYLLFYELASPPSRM
How it was run: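 Purified isopeptidase activity was measured with ubiquitin-AMC as fluorogenic substrate; IC50 was derived from inhibition.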

U-87 MG = experiment: Induction of apoptosis in human U87MG cells assessed as caspase activation at 0.6 to 10 uM after 24 hrs by rhodamine-based fluorescence assay; assay type: functional, cell-based; settings: U-87MG ATCC
How it was run: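 U87MG or T98G cells exposed 24 h to the listed concentrations. Caspase activity was read as relative fluorescence units from the rhodamine 110 bis-(N-Z-L-aspartyl-L-glutamyl-L-valyl-aspartic acid amide) fluorogenic substrate.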

[2] = Cytotoxicity against human Hep3B cells after 48 hrs by resazurin assay; assay type: functional, cell-based, Hep 3B2
A-375 = experiment: Induction of cell death in human A375 cells assessed as stabilization of p53 at 10 uM after 24 hrs by immunoblot assay; assay type: functional, cell-based
A549 = experiment: Induction of cell death in human A549 cells assessed as accumulation of p53 at 10 uM after 48 hrs by immunoblot assay; assay type: functional, cell-based
How it was run: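 A549 cells grown in normal or A375-conditioned medium, treated with 10 µM. Immunoblots probed poly-ubiquitin accumulation, p53 stabilization and Noxa induction.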

For O=C1/C(=C/c2ccc([N+](=O)[O-])cc2)CC(O)C/C1=C\c1ccc([N+](=O)[O-])cc1 (stereo not given), the inhibition [1] was “inactive”, the Activity (U-87 MG) was “Active” and the IC50 [2] was 8.5 µM. The Activity (A-375) was “Active” and the Activity (A549) was “Active”.
